Experimental data from different studies.
Each line is one published result; the experiments were not run side by side.
FLT3 D835H: Receptor-type tyrosine-protein kinase FLT3 (FLT3, Homo sapiens, UniProt P36888, D835H)
FLT3 autoinhibited: Receptor-type tyrosine-protein kinase FLT3, autoinhibited (FLT3, Homo sapiens, UniProt P36888)
FLT3 D835V: Receptor-type tyrosine-protein kinase FLT3 (FLT3, Homo sapiens, UniProt P36888, D835V)
FLT3 D835Y: Receptor-type tyrosine-protein kinase FLT3 (FLT3, Homo sapiens, UniProt P36888, D835Y)
FLT3 K663Q: Receptor-type tyrosine-protein kinase FLT3 (FLT3, Homo sapiens, UniProt P36888, K663Q)
FLT3 R834Q: Receptor-type tyrosine-protein kinase FLT3 (FLT3, Homo sapiens, UniProt P36888, R834Q)
FLT3 N841I: Receptor-type tyrosine-protein kinase FLT3 (FLT3, Homo sapiens, UniProt P36888, N841I)
FLT3 ITD: Receptor-type tyrosine-protein kinase FLT3 (FLT3, Homo sapiens, UniProt P36888, ITD)

SMILES | target | effect on | technique | concentration | remaining binding [%]
COc1cnc(Nc2cccc(S(N)(=O)=O)c2)nc1N1CCN(c2ccccc2)CC1 | FLT3 D835H | binding | competition with immobilised ligand | 1 µM | 94
Nc1ncc2c(n1)-c1c([nH]c3ccc(C#CC4CC4)cc13)CCCC2 | FLT3 autoinhibited | binding | competition with immobilised ligand | 1 µM | 82
C[C@H](c1ccnc(Nc2nc3ccc(-c4cc(N(C)C)ncn4)cc3[nH]2)c1)N1CCN(C(=O)CC(F)(F)F)CC1 | Receptor-type tyrosine-protein kinase FLT3 (FLT3, Homo sapiens, UniProt P36888, F691L/ITD) | cell-free assay | competition with immobilised ligand | 0.1 µM | 42
C[C@@H](c1ccc(-n2cnc3c(N)ncnc32)cc1)N1CCc2nn(C)c(Cc3ccccc3)c2C1=O | FLT3 D835V | binding | competition with immobilised ligand | 0.1 µM | 87
c1cncc(-c2cccc(Nc3nccc(NC4CCCCC4)n3)c2)c1 | FLT3 D835V | binding | competition with immobilised ligand | 10 µM | 0
CCS(=O)(=O)c1cc2cc(C[C@@](O)(CC(C)(C)c3ccc(F)cc3C(N)=O)C(F)(F)F)[nH]c2cn1 | FLT3 D835Y | cell-free assay | competition with immobilised ligand | 1 µM | 99
O=C(c1ccc(Nc2ncc(Cl)c(-c3ccc(Cl)s3)n2)cc1)N1CCC(N2CCCC2)CC1 | FLT3 autoinhibited | binding | competition with immobilised ligand | 1 µM | 1.8
CN(CCCC(F)(F)F)c1nccc(-c2cnn3ncccc23)n1 | FLT3 autoinhibited | binding | – | 1 µM | 100
COc1ncc2cc3ccccc3nc2c1C#N | FLT3 K663Q | cell-free assay | competition with immobilised ligand | 5 µM | 97
c1cnn2ncc(-c3ccnc(N4CCC45COC5)n3)c2c1 | FLT3 autoinhibited | binding | – | 1 µM | 58
O=C(c1ccc(Nc2ncc(Cl)c(-c3cc4ccccc4s3)n2)cc1)N1CCC(N2CCCC2)CC1 | FLT3 K663Q | binding | competition with immobilised ligand | 1 µM | 3.4
CO[C@H]1CC[C@H](CNc2ccc(S(=O)(=O)NC(=O)c3ccc(N4CCN(CC5=C(c6ccc(Cl)cc6)CC(C)(C)CC5)CC4)cc3Oc3cnc4[nH]ccc4c3)cc2[N+](=O)[O-])CC1 | FLT3 D835V | cell-free assay | competition with immobilised ligand | 1 µM | 100
O=C(NCC1CCOCC1)c1n[nH]cc1NC(=O)c1c(F)cccc1F | FLT3 K663Q | binding | competition with immobilised ligand | 1 µM | 91
C[C@@H]1CCN(c2nccc(-c3cnn4ncccc34)n2)C1 | FLT3 autoinhibited | binding | – | 1 µM | 78
COc1cnc(Nc2cccc(S(N)(=O)=O)c2)nc1N1CCN(c2ccccc2)C(=O)C1 | FLT3 R834Q | binding | competition with immobilised ligand | 1 µM | 77
CN(C)c1ncc(F)c(-c2cnn3ncccc23)n1 | FLT3 N841I | binding | – | 1 µM | 75
C=CC(=O)N1CCC(C(=O)NCC(=O)N2CCN(c3nc(-c4cnc(N)nc4C(F)F)nc(N4CCOCC4)n3)CC2)CC1 | FLT3 R834Q | binding | competition with immobilised ligand | 1 µM | 84
c1ccc(N2CCN(Cc3nc4ccccc4[nH]3)CC2)nc1 | FLT3 ITD | binding | competition with immobilised ligand | 1 µM | 100
O=C(NCCCN1CCOCC1)c1ccc(Nc2ncc(Cl)c(-c3ccc(Cl)s3)n2)cc1 | FLT3 R834Q | binding | competition with immobilised ligand | 1 µM | 7.4
Cc1cc(-n2nc(Cc3cc(F)cc(C(F)(F)F)c3)nc2C)ccc1C(N)=O | FLT3 autoinhibited | cell-free assay | competition with immobilised ligand | 1 µM | 100
O=C(NCCCN1CCOCC1)c1ccc(Nc2nccc(-c3cc4ccccc4s3)n2)cc1 | FLT3 ITD | binding | competition with immobilised ligand | 1 µM | 50
Cc1cnn2ncc(-c3ccnc(N(C)C)n3)c2c1 | Receptor-type tyrosine-protein kinase FLT3 (FLT3, Homo sapiens, UniProt P36888) | binding | – | 1 µM | 98
CNC(=O)[C@@H]1CC[C@@H](n2c(-c3ccc4cnccc4c3)nc3ccc(C(=O)NCc4cccc(C(N)=O)c4)cc32)C1 | FLT3 autoinhibited | binding | competition with immobilised ligand | 1 µM | 91
O=C(Nc1c[nH]nc1C(=O)NC1CCNCC1)c1cc(F)cc(F)c1 | FLT3 D835V | binding | competition with immobilised ligand | 1 µM | 100
CNCc1ccccc1-c1csc([C@@H](C)Nc2nc(C)nc3cc(OC)c(OC)cc23)c1 | FLT3 ITD | cell-free assay | competition with immobilised ligand | 1 µM | 89
N[C@H]1CCN(c2nccc(-c3cnn4ncccc34)n2)C1 | FLT3 D835H | binding | – | 1 µM | 92
CN(C)c1ncnc(-c2ccc3nc(Nc4cc(CN5CCN(C(=O)CC(F)(F)F)CC5)ccn4)[nH]c3c2)c1Cl | FLT3 D835Y | cell-free assay | competition with immobilised ligand | 1 µM | 38
F[C@@H]1CCN(c2nccc(-c3cnn4ncccc34)n2)C1 | FLT3 D835Y | binding | – | 1 µM | 61
Cn1nc(C(=O)NCc2ccc(C(=O)O)cc2)cc1-c1ccc2[nH]ccc2c1 | FLT3 N841I | cell-free assay | competition with immobilised ligand | 0.1 µM | 100
O=C(c1ccc(Nc2nccc(-c3cc4ccccc4s3)n2)cc1)N1CCC(N2CCCC2)CC1 | FLT3 N841I | binding | competition with immobilised ligand | 1 µM | 3.6
